RGS4 pot – RGS4 potentiation or activation; AID 463111; HEK293 M3R/inducible RGS4, carbachol calcium flux Fluo4; stronger effect = lower value; B-score at 10 µM; actives 0.92% (n = 310,000);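 active means B-score of the integrated calcium signal more than 4 SD below the library mean, with starting fluorescence not abnormally high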;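 further: negative B-score means reduced calcium response which marks RGS4 activation or potentiation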
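test system = M3R-expressing HEK293 line, RGS4 induced by doxycycline | probe or stimulus = carbachol at ECmax as muscarinic agonist stimulus | timing = dye loading 30 min 37 °C, buffer rest 30 min RT | signal = calcium dye Fluo4 fluorescence | evaluation = B score from integrated fluorescence ratio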
RGS4 block – human RGS4 inhibition. P49798. HEK293 M3R/RGS4 inducible, Fluo-4 calcium flux; stronger effect = higher value; triggered by carbachol at its EC20. B-score at 10 µM. actives 0.45% (n = 310,000);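 active means B-score, a plate-corrected calcium signal, over three deviations above library mean, with baseline fluorescence within five deviations of library mean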;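 further: RGS4 expression induced by doxycycline in cells with stable M3 receptor; B-score is computed from the integrated fluorescence ratio over baseline after carbachol; higher B-score means a larger calcium signal and so more RGS4 inhibition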
Target sequence (P49798 whole entry, looked up): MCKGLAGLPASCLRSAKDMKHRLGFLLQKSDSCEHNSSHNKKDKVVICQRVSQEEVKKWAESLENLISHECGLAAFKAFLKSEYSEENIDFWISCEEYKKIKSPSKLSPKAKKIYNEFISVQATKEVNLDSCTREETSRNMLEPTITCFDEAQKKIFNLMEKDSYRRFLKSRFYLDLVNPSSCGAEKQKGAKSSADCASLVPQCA
MrgX1 antag – antagonists of human MrgX1 receptor; Q96LB2; MRGX1-HEK293 calcium flux, Fluo-4, BAM8-22 antagonism; stronger effect = lower value; B-score at 10 µM; actives 1.3% (n = 310,000); AID 588676;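 active means calcium-response B-score plate-corrected more than 3 library SD below zero, starting fluorescence within 5 deviations, no agonist response on first addition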;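 further: peak minus trough fluorescence over baseline after final BAM8-22 challenge near maximal dose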
Target sequence (Q96LB2 whole entry, looked up): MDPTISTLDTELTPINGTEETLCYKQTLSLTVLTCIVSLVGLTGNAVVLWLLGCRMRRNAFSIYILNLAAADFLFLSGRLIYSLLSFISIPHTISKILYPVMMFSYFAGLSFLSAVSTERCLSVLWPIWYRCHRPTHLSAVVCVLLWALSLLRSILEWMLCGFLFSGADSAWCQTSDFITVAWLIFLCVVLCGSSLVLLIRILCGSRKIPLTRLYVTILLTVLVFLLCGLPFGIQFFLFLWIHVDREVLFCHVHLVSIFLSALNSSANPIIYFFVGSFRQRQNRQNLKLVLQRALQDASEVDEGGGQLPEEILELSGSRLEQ
MrgX1 PAM – human MrgX1 positive allosteric modulation, primary screen. Q96LB2. MrgX1-HEK293, Fluo-4 calcium flux, FDSS; stronger effect = higher value. B-score at 10 µM. actives 0.63% (n = 310,000). AID 588675;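 active means plate-corrected calcium response at least 3 library SD above typical, normal starting fluorescence, not activating the receptor alone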;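 further: compound read alongside a low EC10 to EC30 dose of BAM8-22 agonist; peak minus trough fluorescence over baseline measured at the second addition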
MrgX1 ag – human MrgX1 receptor agonism, primary screen. AID 588627. B-score at 10 µM. Q96LB2. MrgX1-HEK293 cells, Fluo-4 calcium fluorescence, agonist mode; stronger effect = higher value. actives 0.44% (n = 310,000);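 active means calcium response B-score plate-corrected fluorescence ratio at least 3 library SD, with starting fluorescence B-score inside 5 SD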
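Test system: HEK293 cells stably expressing human MrgX1 receptor; Input: fifteen thousand cells per well; Dosing: compound delivered in addition one of three; Schedule: overnight seeding, then 1 h dark dye loading; Technique: Fluo-4 NW calcium fluorescence; Measure: B-scored fluorescence response ratio; Controls: positive and negative controls per plate.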
MrgX1 antag conf – human MrgX1 receptor antagonism, re-confirmation screen; MrgX1-HEK293, BAM8-22 calcium flux, Fluo-4; stronger effect = lower value; shares compounds with MrgX1 antag; actives 19% (n = 2,300); AID 602420; remaining BAM8-22 calcium response % of control (stronger effect = lower value), % at 10 µM;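 active means remaining agonist calcium response no higher than 100% minus 3 SD of agonist-only control wells, with starting fluorescence near control levels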;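 further: agonist BAM8-22 given at a near maximal EC90 to ECmax level; peak minus minimum fluorescence divided by baseline after agonist addition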
HEK293 Ca flux – activity in parental HEK293 cells lacking MrgX1; shares compounds with MrgX1 antag; actives 2% (n = 4,000); fluorescence ratio F(max-min)/F0 at 10 µM; Fluo-4 calcium fluorescence, FDSS; AID 624111;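 active means duplicate-averaged calcium fluorescence ratio at least three times the standard deviation of buffer wells, a nonspecific response in parental cells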
HEK293 Ca counter – counter-screen for MrgX1 allosteric activators: effect in parental HEK293 cells. AID 624114. shares compounds with MrgX1 antag. actives 0.4% (n = 4,000). parental HEK293 calcium flux, Fluo-4 fluorescence ratio; stronger effect = higher value. fluorescence ratio F(max-min)/F0 at 10 µM;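 active means calcium fluorescence ratio, averaged over duplicates, at least 3 SD of the buffer-well ratio, meaning a nonspecific response in receptor-free cells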;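 further: untransfected parental HEK293 lacking MrgX1 used as counterscreen for MrgX1 allosteric activators; fluorescence change taken during the second addition on a kinetic imager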
HEK293 Ca cntr2 – activity in parental HEK293 cells lacking MrgX1 receptor; shares compounds with MrgX1 antag; Fluo-4 calcium fluorescence (FDSS); stronger effect = higher value; fluorescence ratio F(max-min)/F0 at 10 µM; actives 8.7% (n = 4,000); AID 624115;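 active means calcium fluorescence ratio at least three times the spread of buffer wells, meaning a non-specific response in parental cells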
* = called active by the depositor; i = inactive; . = no result given. Shown are actives, neighbours in structure and some others; about 3.5% of the full set was active somewhere.

SMILES	RGS4 pot	RGS4 block	MrgX1 antag	MrgX1 PAM	MrgX1 ag	MrgX1 antag conf	HEK293 Ca flux	HEK293 Ca counter	HEK293 Ca cntr2
CC1(C)N=C(SCC(=O)Nc2ccc(Cl)cc2Cl)C(c2ccccc2)=N1	i	i	-6.98*	i	i	80.3%*	i	i	i
Cc1cccc(C)c1NC(=O)C1NC(=O)CC1c1ccccc1 (stereo not drawn)	i	i	-9.5*	i	i	i	i	i	i
O=C(CN1C(=O)NC2(CCCC2)C1=O)NNC(=O)c1ccc(Br)cc1	i	i	i	i	i	.	.	.	.
CCOc1nc(Nc2ccc(OC)c(Cl)c2)nc(OCC)n1	i	i	-4.8*	i	i	i	i	i	i
COC(=O)c1sc(NC(=O)CSc2nc3cccnc3n2C)nc1C	i	i	i	i	i	.	.	.	.
CC(C)C[C@H](NC(=O)c1nc[nH]c1C(=O)N(C)Cc1ccccc1)C(=O)OC(C)(C)C	i	i	i	i	i	.	.	.	.
O=C(NCc1ccccc1)C1CCC(=O)N(CCCN2CCCC2=O)C1 (stereo not drawn)	i	i	i	i	i	.	.	.	.
O=C(c1ccc(Cl)c(S(=O)(=O)N2CCOCC2)c1)N1CCN(c2ccccc2)CC1	i	i	-4.55*	i	i	i	i	i	i
Cc1nn(C)c(C)c1NS(=O)(=O)c1cccc(Br)c1	i	i	-4.71*	i	i	i	i	i	i
Cc1ccc(NC(=S)NCCc2ccccc2)c(C)c1	i	i	-5.18*	i	i	i	i	i	i
O=C(c1ccc(F)c(F)c1)N1CCC2(CC1)NCCc1[nH]cnc12	i	i	i	i	i	.	.	.	.
Cc1nc2nc(-c3ccco3)[nH]n2c(=O)c1C	i	i	-11.7*	i	i	i	i	i	i
Cc1ccc(OCC(=O)N(Cc2ccccc2)c2c(N)n(Cc3ccccc3)c(=O)[nH]c2=O)c(C)c1	i	i	i	i	i	.	.	.	.
COc1ccc(CCNC(=O)CN2C(=O)C3(OCCCO3)c3ccccc32)cc1OC	i	i	-5.39*	i	i	83.9%*	i	i	i
O=C(/C=C/c1ccco1)Nc1ccc2c(c1)OCCO2	i	i	i	i	i	.	.	.	.
Cc1ccccc1CSCCNS(C)(=O)=O	i	i	-5.34*	i	i	i	i	i	i
COC(=O)CNC(=O)C1CCN(S(=O)(=O)c2cnc[nH]2)CC1	i	i	i	i	i	.	.	.	.
Cc1nc2ccc(N)cc2s1	i	i	-5.63*	i	i	i	i	i	i
CN(CC(=O)Nc1ccc(F)cc1)C(=O)COC(=O)CCN1C(=O)C2CC=CCC2C1=O (stereo not drawn)	i	i	i	i	i	.	.	.	.
COc1ccccc1N1CCSC1C(N)=O (stereo not drawn)	i	i	-7.15*	i	i	i	i	i	i
S=C(Nc1ccccc1)Nc1ccc(Br)cc1	i	i	-7.34*	i	i	68.8%*	i	i	i
O=[N+]([O-])c1ccc(N2CCOCC2)cc1O	i	i	i	i	i	.	.	.	.
COc1c(C)cccc1C(=O)NCc1ccc2c(c1)OCO2	i	i	i	i	i	.	.	.	.
O=C(NCCCN1CCOCC1)c1cc2ccccc2cc1O	i	i	-4.73*	i	i	i	i	i	i
Cc1ccc(-n2nc3c(=O)n(CC(=O)NCc4ccccn4)nc(C)c3c2C)cc1	i	i	i	i	i	.	.	.	.
SMILES	RGS4 pot	RGS4 block	MrgX1 antag	MrgX1 PAM	MrgX1 ag	MrgX1 antag conf	HEK293 Ca flux	HEK293 Ca counter	HEK293 Ca cntr2
CC1CN(C(=O)C2(C)CC2(Br)Br)CC(C)O1 (stereo not drawn)	i	i	i	i	i	.	.	.	.
Cc1noc(C)c1C(=O)NCCCN1CCCC1=O	i	i	-4.86*	i	i	80.8%*	i	i	i
CCO[C@@H]1OC(C(N)=O)=C[C@H](C2CC2)[C@H]1CCCO	i	i	i	i	i	.	.	.	.
CCNC(=S)N/N=C/c1ccc(OCC(=O)Nc2ccc(C)cc2)cc1	i	i	-10.1*	i	i	i	i	i	i
Cc1ccc(-c2cnn3c(N4CCOCC4)cc(C)nc23)cc1	i	i	i	i	i	.	.	.	.
CCc1cccc(CC)c1NC(=O)CSc1nc2ccc(N3C(=O)C4C5C=CC(C5)C4C3=O)cc2s1 (stereo not drawn)	i	i	-8.16*	i	i	i	i	i	i
CCN1CCN(CC(=O)N/N=C/c2cc(Br)cs2)CC1	i	i	i	i	i	.	.	.	.
COC(=O)c1ccc(CSc2nc(C)nc3sc(C)c(C)c23)o1	i	i	-7.36*	i	i	i	i	i	i
CC1CCN(C(C(=O)Nc2ccc(C(C)C)cc2)c2ccc3c(c2)OCO3)CC1 (stereo not drawn)	i	i	-5.36*	i	i	i	i	i	i
COc1ccc(C2=NOC(C)(c3nnc(Cc4ccccc4)o3)C2)cc1 (stereo not drawn)	i	i	i	i	i	.	.	.	.
O=C(Nc1ccc(Cl)cc1)c1cc2c(cc1O)[nH]c1ccccc12	i	i	-4.89*	i	i	54.0%*	i	i	i
O=C(CCCN1C(=O)c2ccccc2C1=O)NCc1ccc(F)cc1	i	i	i	i	i	.	.	.	.
O=C(CSc1nc(=O)n2ccccc2n1)N1CCN(c2ccccc2)CC1	i	i	i	i	i	.	.	.	.
Cc1ccc(C(=O)Nc2nccs2)cc1	i	i	-5.25*	i	i	i	i	i	i
Cc1c(OCC(=O)N2CCC(C(=O)NCCCC(=O)O)CC2)ccc2c1oc(=O)c1ccccc12	i	i	i	i	i	.	.	.	.

Screens: PubChem BioAssay, Johns Hopkins Ion Channel Center
